Data: ChEMBL document CHEMBL5104200, “Discovery and Biological Characterization of PRMT5:MEP50 Protein-Protein Interaction Inhibitors” (J Med Chem, 2022)
Blank lines part the entries; values can stand above or below the compound they belong to. Active and inactive are the calls of the source. The rule behind the calls is not given here.

Columns and labels:
COS-1 = experiment: Induction of cell death in African green monkey COS-1 cells at 10 uM; type: functional, cell-based; conditions: Chlorocebus aethiops
[1] = molecular target: T1, PRMT5/MEP50 complex (Homo sapiens) (UniProt O14744+Q9BQA1); experiment: Inhibition of PRMT/MEP50 (unknown origin) protein-protein interaction expressed in COS-1 cells incubated for 18 hrs by BiFC screening analysis; type: cell-based; conditions: DDE = dose-dependent effect
Method in brief: (§1)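 COS-1 seeded 50,000 cells/well, co-transfected with Myc-VN155-PRMT5, HA-VC-MEP50 and FLAG-NLS-CFP. After 24 h transfection, treated 18 h at 0.5 µM or 0.25 µM (separate screens), then imaged (YFP, CFP). Per-cell YFP:CFP ratio normalized to DMSO gives BiFC efficiency; % inhibition = 100% − efficiency. Single biological replicate screens.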

[2] = molecular target: T1, PRMT5/MEP50 complex (Homo sapiens); experiment: Inhibition of PRMT5/MEP50 (unknown origin) protein-protein interaction expressed in COS-1 cells at 0.25 uM incubated for 18 hrs by BiFC screening analysis relative to control; type: cell-based; method in brief: as §1
LNCaP [3] = experiment: Induction of cell death in human LNCaP cells incubated for 72 hrs by MTT assay; type: functional, cell-based
Method in brief: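 LNCaP seeded 7,000 cells/well, attached 24 h, then given an 11-point dilution series plus DMSO control (constant 0.25% DMSO) for 72 h at 37 °C, 5% CO2. MTT at 0.5 mg/mL in complete RPMI for 4 h, then dissolved in DMSO and read at 570 nm. IC50 from regression curve; mean of three biological replicates.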

[4] = molecular target: T1, PRMT5/MEP50 complex (Homo sapiens); experiment: Inhibition of PRMT5/MEP50 (unknown origin) protein-protein interaction expressed in COS-1 cells at 10 uM incubated for 18 hrs by BiFC screening analysis relative to control; type: cell-based
Method in brief: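 Transfected COS-1 cells (VN-PRMT5, VC-MEP50, NLS-CFP) treated at 10 µM or DMSO six hours after transfection; imaged 24 h after transfection. Per-cell YFP:CFP mean intensity ratio normalized to DMSO gives BiFC efficiency; inhibition = 100% minus efficiency. Single biological replicate screen.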

[5] = molecular target: T1, PRMT5/MEP50 complex (Homo sapiens); experiment: Inhibition of PRMT5 /MEP50 protein-protein interaction in human LNCaP cells assessed as increase in IVL gene expression at 500 nM after 72 hrs by RT-qPCR analysis
LNCaP [6] = experiment: Upregulation of PTEN gene expression in human LNCaP cells at 500 nM after 72 hrs by RT-qPCR analysis; type: functional, cell-based
Method in brief: (§2)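 LNCaP seeded in 6 or 10 cm dishes, attached 24 h, treated 500 nM or DMSO for 72 h. RNA by Trizol, integrity checked on agarose gel. RT-qPCR in technical triplicate, CT normalized to GAPDH; three biological replicates, Student's t-test.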

[7] = molecular target: T1, PRMT5/MEP50 complex (Homo sapiens); experiment: Inhibition of PRMT5/MEP50 (unknown origin) protein-protein interaction expressed in COS-1 cells at 250 to 500 nM incubated for 18 hrs by BiFC screening analysis relative to control; type: cell-based; conditions: dose 250-500 nM; method in brief: as §1
[8] = molecular target: T1, PRMT5/MEP50 complex (Homo sapiens); experiment: Inhibition of PRMT5 /MEP50 protein-protein interaction in human LNCaP cells at 500 nM incubated for 24 hrs by co-immunoprecipitation method; type: cell-based
Method in brief: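 LNCaP treated 500 nM or DMSO for 24 h, lysed 1 h at 4 °C in Tris pH 7.4/NaCl/EDTA/Triton buffer with protease inhibitors. 1 mg/mL lysate immunoprecipitated overnight with anti-PRMT5, anti-MEP50 or rabbit IgG on protein A beads. Blots probed for PRMT5 and MEP50; signal normalized to 0.4% input.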

LNCaP [9] = experiment: Upregulation of RB1 gene expression in human LNCaP cells at 500 nM after 72 hrs by RT-qPCR analysis; type: functional, cell-based; method in brief: as §2
[10] = molecular target: T1, PRMT5/MEP50 complex (Homo sapiens); experiment: Inhibition of PRMT5 /MEP50 protein-protein interaction in human LNCaP cells assessed as reduction in H4R3me2 level after 72 hrs by densitometry method; type: cell-based; conditions: DDE = dose-dependent effect
Method in brief: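 LNCaP treated 72 h; lysed in RIPA with protease inhibitors, protein by Bradford, 20 µg loaded on 15% gel. Blotted with anti-H4R3 and anti-H4R3me2s, IRDye 800CW secondary, infrared imaging. H4R3me2s integrated intensity normalized to H4R3 versus DMSO; three biological replicates, t-test.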

[11] = molecular target: T1, PRMT5/MEP50 complex (Homo sapiens); experiment: Inhibition of PRMT5/MEP50 protein-protein interaction in human LNCaP cells assessed as reduction in TGF-beta signalling after 72 hrs
A549 = experiment: Cytotoxicity against human A549 cells after 72 hrs by MTT assay; type: functional, cell-based; conditions: A549, 72 h

- inhibition [4]: 24%
Compound: CCN(CC)c1ccc(/C=C2\S/C(=N/NC(=O)c3ccc(Cl)cc3Cl)NC2=O)cc1

- inhibition [4]: 24%
Compound: CCCCC(=O)Nc1sc2c(c1C(=O)NC1CCS(=O)(=O)C1)CCC(C(C)(C)C)C2 (stereo not drawn)

- inhibition [4]: 24%
Compound: Cn1cc(C(=O)NCC2CCN(C(=O)c3nc(-c4ccccc4)n4c3CCCCC4)CC2)cn1

Continued, compound first:

Compound: Cc1noc(C)c1COc1cccc(C(=O)NNC(=O)c2ccc3ccccc3n2)c1
- Activity (COS-1): Active
- inhibition [1]: Dde
- inhibition [2]: 41%
- IC50 (LNCaP [3]): 1660 nM

Compound: c1ccc(-n2cnc3ccccc32)cc1
- inhibition [4]: 24%

Compound: CCc1noc(C)c1COc1cccc(C(=O)NNC(=O)c2ccc3ccccc3n2)c1
- inhibition [5]: Active
- Activity (LNCaP [6]): Active
- inhibition [7]: Active
- inhibition [8]: 65.4%
- Activity (LNCaP [9]): Active
- inhibition [10]: Dde
- inhibition [11]: Active
- IC50 (LNCaP [3]): 430 nM
- Activity (LNCaP [3]; DDE = dose-dependent effect): Dde
- IC50 (A549): 447 nM
